Experimental data from ChEMBL document CHEMBL1137781, “Synthesis and preclinical evaluation of novel PET probes for P-glycoprotein function and expression” (J Med Chem, 2009).

Tests used:
Conditions in all cases: in vivo
Pons [1] = experiment: Biodistribution in Wistar rat pons at 40+/-4 MBq, iv after 80 mins; assay type: ADME, organism-based
Plasma = experiment: Biodistribution in 50 mg/kg cyclosporin A pretreated Wistar rat plasma at 27+/-2 MBq, iv after 80 mins; assay type: ADME, organism-based; parameters: dose 50 mg/kg, route intravenous
Duodenum = experiment: Biodistribution in Wistar rat duodenum at 40+/-4 MBq, iv after 80 mins; assay type: ADME, organism-based
In short: (§1)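 Male Wistar rats (12 h light/dark, chow ad libitum) were fitted with a femoral arterial cannula under isoflurane. They were pretreated via tail vein with saline, cyclosporin A (50 mg/kg), or nonradioactive tracer compound (15 mg/kg; 10 mg/mL in saline with 35% ethanol). The 11C tracer was then given via penile vein, followed by 76 min microPET. Animals were then terminated; excised tissues were weighed and gamma-counted with decay correction. Values are SUVs (tissue MBq/g × body weight g / injected MBq).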

[2] = Biodistribution in 50 mg/kg cyclosporin A pretreated Wistar rat trachea at 27+/-2 MBq, iv after 80 mins; assay type: ADME, organism-based; parameters: dose 50 mg/kg, route intravenous
Lung [3] = experiment: Biodistribution in Wistar rat lung at 40+/-4 MBq, iv after 80 mins; assay type: ADME, organism-based; in short: as §1
[4] = Biodistribution in 50 mg/kg cyclosporin A pretreated Wistar rat bulbus olfactorius at 27+/-2 MBq, iv after 80 mins; assay type: ADME, organism-based, Olfactory bulb; parameters: dose 50 mg/kg, route intravenous
In short: (§2)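 Male Wistar rats pretreated via tail vein with saline or cyclosporin A (50 mg/kg, commercial solution), then given the [11C] tracer via penile vein. After microPET scanning the anesthetized rats were killed. Tissues were excised and weighed, and blood was centrifuged into plasma and cells. γ counting with decay correction. Results as SUV (tissue MBq/g × body weight/injected dose).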

Muscle tissue [5] = experiment: Biodistribution in Wistar rat muscle at 40+/-4 MBq, iv after 80 mins; assay type: ADME, organism-based; in short: as §1
[6] = Biodistribution in 50 mg/kg cyclosporin A pretreated Wistar rat red blood cells at 27+/-2 MBq, iv after 80 mins; assay type: ADME, organism-based, Erythrocyte; parameters: dose 50 mg/kg, route intravenous
[7] = Biodistribution in Wistar rat medulla at 40+/-4 MBq, iv after 80 mins; assay type: ADME, organism-based, Medulla of organ; in short: as §1
[8] = Biodistribution in Wistar rat cingulate cortex at 40+/-4 MBq, iv after 80 mins; assay type: ADME, organism-based; in short: as §1
[9] = Biodistribution in Wistar rat amygdala at 40+/-4 MBq, iv after 80 mins; assay type: ADME, organism-based
[10] = Biodistribution in Wistar rat trachea at 40+/-4 MBq, iv after 80 mins; assay type: ADME, organism-based
Colon [11] = experiment: Biodistribution in Wistar rat colon at 40+/-4 MBq, iv after 80 mins; assay type: ADME, organism-based; in short: as §1
[12] = Biodistribution in Wistar rat bulbus olfactorius at 40+/-4 MBq, iv after 80 mins; assay type: ADME, organism-based, Olfactory bulb
Lung [13] = experiment: Biodistribution in 50 mg/kg cyclosporin A pretreated Wistar rat lung at 27+/-2 MBq, iv after 80 mins; assay type: ADME, organism-based; parameters: dose 50 mg/kg, route intravenous
Muscle tissue [14] = experiment: Biodistribution in 50 mg/kg cyclosporin A pretreated Wistar rat muscle at 27+/-2 MBq, iv after 80 mins; assay type: ADME, organism-based; parameters: dose 50 mg/kg, route intravenous
Spleen [15] = experiment: Biodistribution in 50 mg/kg cyclosporin A pretreated Wistar rat spleen at 27+/-2 MBq, iv after 80 mins; assay type: ADME, organism-based; parameters: dose 50 mg/kg, route intravenous
Colon [16] = experiment: Biodistribution in 50 mg/kg cyclosporin A pretreated Wistar rat colon at 27+/-2 MBq, iv after 80 mins; assay type: ADME, organism-based; parameters: dose 50 mg/kg, route intravenous; in short: as §2
Brain = experiment: Biodistribution in Wistar rat brain at 40+/-4 MBq, iv after 25 mins; assay type: ADME, organism-based
Cerebellum = experiment: Biodistribution in 50 mg/kg cyclosporin A pretreated Wistar rat cerebellum at 27+/-2 MBq, iv after 80 mins; assay type: ADME, organism-based; parameters: dose 50 mg/kg, route intravenous; in short: as §2
Pancreas = experiment: Biodistribution in Wistar rat pancreas at 40+/-4 MBq, iv after 80 mins; assay type: ADME, organism-based; in short: as §1
Pons [17] = experiment: Biodistribution in 50 mg/kg cyclosporin A pretreated Wistar rat pons at 27+/-2 MBq, iv after 80 mins; assay type: ADME, organism-based; parameters: dose 50 mg/kg, route intravenous
Kidney = experiment: Biodistribution in 50 mg/kg cyclosporin A pretreated Wistar rat kidney at 27+/-2 MBq, iv after 80 mins; assay type: ADME, organism-based; parameters: dose 50 mg/kg, route intravenous
[18] = Biodistribution in 50 mg/kg cyclosporin A pretreated Wistar rat medulla at 27+/-2 MBq, iv after 80 mins; assay type: ADME, organism-based, Medulla of organ; parameters: dose 50 mg/kg, route intravenous
Striatum = experiment: Biodistribution in 50 mg/kg cyclosporin A pretreated Wistar rat striatum at 27+/-2 MBq, iv after 80 mins; assay type: ADME, organism-based; parameters: dose 50 mg/kg, route intravenous
[19] = Biodistribution in 50 mg/kg cyclosporin A pretreated Wistar rat entorhinal cortex at 27+/-2 MBq, iv after 80 mins; assay type: ADME, organism-based; parameters: dose 50 mg/kg, route intravenous; in short: as §2
Spleen [20] = experiment: Biodistribution in Wistar rat spleen at 40+/-4 MBq, iv after 80 mins; assay type: ADME, organism-based
Liver = experiment: Biodistribution in 50 mg/kg cyclosporin A pretreated Wistar rat liver at 27+/-2 MBq, iv after 80 mins; assay type: ADME, organism-based; parameters: dose 50 mg/kg, route intravenous

COc1cc2c(cc1OC)CN(CCCC1CCCc3c(O[11CH3])cccc31)CC2 (stereo not drawn)
SUV (Pons [1]): 0.48
SUV (Plasma): 0.32
SUV (Duodenum): 2.74
SUV [2]: 0.74
SUV (Lung [3]): 1.19
SUV [4]: 0.84
SUV (Muscle tissue [5]): 0.37
SUV [6]: 0.16
SUV [7]: 0.41
SUV [8]: 0.37
SUV [9]: 0.37
SUV [10]: 0.78
SUV (Colon [11]): 1.37
SUV [12]: 0.33
SUV (Lung [13]): 0.98
SUV (Muscle tissue [14]): 0.26
SUV (Spleen [15]): 1.73
SUV (Colon [16]): 1.81
SUV (Brain): 0.88
SUV (Cerebellum): 0.99
SUV (Pancreas): 3.16
SUV (Pons [17]): 1.28
SUV (Kidney): 1.47
SUV [18]: 1.14
SUV (Striatum): 0.87
SUV [19]: 1.23
SUV (Spleen [20]): 1.64
SUV (Liver): 2.67
